PMI act hi M6P: activators of human phosphomannose isomerase at near-saturating mannose 6-phosphate; P34949; coupled PMI enzyme assay, resazurin fluorescence, 20 min; active compounds read high; 1 = untreated enzyme, 0 = substrate-free blank; activation factor at 20 µM; 0.34% of 190,000 active; AID 1216;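 active = activation factor of 2 or more at 20 µM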
Target sequence (P34949 whole entry, looked up): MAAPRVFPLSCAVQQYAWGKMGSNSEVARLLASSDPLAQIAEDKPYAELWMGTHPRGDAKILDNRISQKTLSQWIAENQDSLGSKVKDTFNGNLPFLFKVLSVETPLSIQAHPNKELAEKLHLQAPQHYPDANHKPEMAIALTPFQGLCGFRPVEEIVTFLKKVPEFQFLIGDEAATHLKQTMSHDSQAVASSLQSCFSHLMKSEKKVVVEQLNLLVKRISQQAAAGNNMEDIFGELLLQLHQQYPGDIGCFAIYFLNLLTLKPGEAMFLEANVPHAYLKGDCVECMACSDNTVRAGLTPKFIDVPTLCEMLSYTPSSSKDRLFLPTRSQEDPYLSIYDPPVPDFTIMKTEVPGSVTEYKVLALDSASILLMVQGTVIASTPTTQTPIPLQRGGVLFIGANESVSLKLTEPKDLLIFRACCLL
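Material: human phosphomannose isomerase with PGI, G6PDH, diaphorase coupling enzymes; amount: PMI at 15 ng/mL final; also added: Mannose-6-phosphate 1.0 mM (near-saturating) plus 0.22 mM NADP+; incubation: enzyme reaction with compound 20 min at room temperature; signal: resorufin fluorescence (Ex 544/Em 590 nm) from resazurin via diaphorase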
m-calpain inh: calpain II (pig) inhibition; purified calpain II, fluorogenic peptide substrate, 30 min; inhibition, % at 16 µM; 0.37% of 220,000 active; AID 1236;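 active = inhibition above about 50%, limit read from the data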
Rad51 HR inh: Rad51 (human) homologous recombination inhibition | hRad51 DNA strand exchange, fluorescence dequenching | inhibition, % at 10 µM | 0.085% of 200,000 active;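 active = inhibition above 40% at the single screening dose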;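 note: 0% = DMSO control wells and 100% = blanks with heterologous ssDNA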
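Read-out basis: percent inhibition relative to plate controls and blanks / Assay system: human Rad51 nucleoprotein filaments preassembled on unlabelled ssDNA / Timing: filaments 15 min 37 °C, then compound 30 min / Control set: per-plate controls and blanks / Technique: fluorescence dequenching at 485/520 nm / Compound: 10 µM final, single point / Also added: Fluorescein- and BHQ1-tagged 47-mer duplex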
L major viab: inhibitors of Leishmania major promastigote growth; inhibition, % at 10 µM; AID 1063; Leishmania major promastigotes, resazurin fluorescence viability; 9% of 200,000 active; in the data active = inhibition above about 50%;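 note: promastigotes grown with compound for 44 hours at 28 °C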
PMI activator: activators of human phosphomannose isomerase | purified human PMI, coupled resazurin fluorescence, 20 min; active compounds read high; 1 = vehicle control, 0 substrate-free wells | activation factor at 20 µM | 0.005% of 190,000 active | AID 1214;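 active = activation factor of 2 or more at 20 µM, relative to plate controls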
WT yeast gro inh: growth inhibition of WT yeast, mitochondrial fusion screen; mitochondrial fusion phenotypic screen, WT strain; inhibition, % at 10 µM; 2.1% of 190,000 active; AID 1362; in the data active = inhibition above about 58%; tested in S. cerevisiae
Starred values were filed as active, the others as inactive; i = inactive; . = no result shown. In the library only some 9.8% were active in any assay of this set; here they are far more common.

SMILES	PMI act hi M6P	m-calpain inh	Rad51 HR inh	L major viab	PMI activator	WT yeast gro inh
CCOC(=O)N1CCN(CC(O)c2ccccc2)CC1 (stereo not drawn)	1.1	-3.9	20.2	-3.3	1.1	3.1
CN1CCN(c2ccc([N+](=O)[O-])cc2C(=O)c2ccccc2)CC1	1	21.0	-5.5	56.2*	0.9	1.3
COc1ccccc1N1CCN(CC(O)COc2c(OC)cccc2OC)CC1 (stereo not drawn)	0.5	-22.4	-3.5	-1.8	0.8	-10.0
O=C(O)CCCCn1c(SCC(=O)Nc2ccccc2C(F)(F)F)nc2ccsc2c1=O	1	22.0	.	-5.7	0.9	3.0
O=C(NC1CCCc2ccccc21)C1CCN(S(=O)(=O)c2ccccc2F)CC1 (stereo not drawn)	1	21.6	5.6	85.3*	1	25.6
O=C(c1ccco1)N1CCN(C(c2cccs2)c2nnnn2C2CCCCC2)CC1 (stereo not drawn)	1	21.9	0.9	60.0*	1	23.3
O=C(NCCOc1ccccc1)C(=O)c1c[nH]c2ccccc12	.	12.6	.	.	.	.
Cn1c2ccccc2c(=O)c2c(=O)n(C3CCCCCC3)c(C3CCCCC3)nc21	1.1	-20.7	-12.1	73.7*	1	33.0
O=C(CSc1nc2ccccc2s1)N1CCCCC1	1	-35.3	-1.4	3.1	0.9	4.6
CN(C)Cc1ccccc1Sc1ccccc1Br	1	2.7	.	18.1	1.1	8.1
O=C(COc1ccccc1)NCC(=O)NC1CCCCC1	1	32.1	-1.9	-4.4	1	-3.9
COc1ccc(C(=O)CSc2nnc(-c3ccco3)c(-c3ccco3)n2)cc1	0.7	-5.3	4.5	98.6*	1.1	8.8
CCCOc1cc(CN2CCCCC2)cc(C(C)=O)c1	1	15.6	.	52.4*	1	9.2
O=S(=O)(c1ccc(N2CCN(CCO)CC2)nc1)N1CCCCC1	0.9	-3.1	-1.7	60.2*	0.9	-1.6
COc1cc2cc(CN(Cc3cccs3)C(=S)Nc3ccc(C)cc3)c(=O)[nH]c2cc1OC	0.9	-47.7	.	97.9*	0.8	4.6
O=C(Nc1ccncc1)c1ccc2c(c1)S(=O)(=O)c1ccccc1C2=O	1	19.0	-12.7	99.5*	1.1	-16.6
COc1ccccc1/C=C(/CC(=O)NCc1ccc2c(c1)OCO2)c1nc2ccccc2s1	0.9	14.2	3.8	93.2*	0.9	31.8
CCN(CC)Cc1ccccc1Sc1ccccc1	1.1	20.4	-2.6	94.4*	1.2	21.6
O=C(Nc1nnc(-c2ccc3c(c2)CCCC3)o1)c1c(F)cccc1F	1.2	-6.5	-3.3	-7.5	1.3	56.1
Cn1c(=O)c2c(ncn2CC(=O)N/N=C/c2c[nH]c3ccccc23)n(C)c1=O	.	21.8	13.0	.	.	.
CC(=O)Nc1cccc(NC=C(C#N)C#N)c1	0.9	-19.9	-12.3	-2.8	0.9	-1.0
c1ccc(Cn2cnc3ccccc32)cc1	0.9	9.8	-2.7	11.3	1	-8.1
CCN(CC)CCOC(=O)c1ccc(NC(=O)C(C)NC(=O)C23CC4CC(CC(C4)C2)C3)cc1 (stereo not drawn)	1.1	3.0	.	15.6	1.1	-6.6
CC(C)CN(C)Cc1c(C(=O)N2CCc3ccccc3C2)nc2ccc(Cl)cn12	1.1	44.9	-0.4	22.4	1	26.0
O=C(c1ccc(COc2ccccc2Br)o1)N1CCCCCC1	0.8	-27.6	16.9	-2.5	0.8	36.2
SMILES	PMI act hi M6P	m-calpain inh	Rad51 HR inh	L major viab	PMI activator	WT yeast gro inh
COc1ccc(COc2ccccc2C(=O)NCc2ccccc2)cc1F	1	6.8	-3.2	6.5	0.8	4.0
COc1ccc(CNC(=O)CSc2nc3cccnc3s2)cc1	.	-9.1	8.0	.	.	.
Cn1cc(/C=N/n2cnc3scc(-c4ccc(Cl)cc4)c3c2=O)c2ccccc21	0.9	-72.7	3.1	59.4*	0.9	15.2
Cc1cc(Oc2cnn(C(C)(C)C)c(=O)c2Cl)cc(C(C)C)c1	0.9	13.6	1.0	10.0	0.9	67.3*
COc1ccc(N/C=C/C(=O)c2ccc(Oc3ncccn3)cc2)cc1	0.9	16.1	-4.5	-1.6	0.9	69.7*
Cc1ccc(-c2cc(C(F)(F)F)n3ncc(C(=O)N4CCN(C)CC4)c3n2)cc1	0.9	-192.5	-17.2	98.7*	0.9	-6.2
